ChEMBL document CHEMBL4831539, “Withanolide-Type Steroids from Physalis nicandroides Inhibit HIV Transcription” (J Nat Prod, 2021)
pIC50: −log10 of the molar value.

Tests used:
[1] = Selectivity index, ratio of CC50 for human MT2 cells to IC50 for Anti-HIV activity against HIV; assay type: toxicity; details: read-out: Selectivity Index
Summary of the method: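 SI = CC50/IC50. […] CC50 came from mock-infected MT-2 cells under the same conditions, read by CellTiter Glo. Both are means of at least three independent experiments, fitted by nonlinear regression.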

[2] = test system: Human immunodeficiency virus; experiment: Antiviral activity against VSV envelope pseudotyped HIV infected in MT2 cells assessed as luminescence measured after 48 hrs by viral entry evaluation assay; assay type: functional, organism-based; details: Human immunodeficiency virus 1, MT2, 48 h
Summary of the method: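 VSV-G pseudotyped HIV came from 293T cotransfection (calcium phosphate) of envelope-deleted pNL4.3-Luc-RE plus pcDNA3-VSV. MT-2 cells were infected at 100 000 RLUs or 20 ng p24 per well, with base-2 dilutions up to 100 μM, for 48 h at 37 °C, 5% CO2. NL4.3-Ren infections ran in parallel, with an enfuvirtide reference. Luciferase RLUs were read and IC50 obtained by nonlinear regression.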

[3] = Selectivity index, ratio of CC50 for human MT2 cells to IC50 for antiviral activity against VSV envelope pseudotyped HIV infected in MT2 cells by viral entry evaluation assay; assay type: toxicity, cell-based; details: read-out: Selectivity Index
[4] = Antiviral activity against HIV1 pNL4.3-Luc infected in MT2 cells assessed as luciferase activity measured after 48 hrs by transfection assay; assay type: functional, cell-based; details: Human immunodeficiency virus 1, MT2, 48 h
Summary of the method: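 MT-2 cells were electroporated at 260 V, maximum resistance, with an HIV-1 whole-genome luciferase plasmid (pNL4.3-Luc). They were then treated with base-2 serial dilutions from 0.7 to 100 μM in complete RPMI at 37 °C for 48 h. PMA served as the transactivation reference. Cells were lysed and luciferase RLUs read. IC50 came from nonlinear dose–response regression.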

[5] = Selectivity index, ratio of CC50 for human MT2 cells to IC50 for antiviral activity against HIV1 pNL4.3-Luc infected in MT2 cells by transfection assay; assay type: toxicity, cell-based; details: read-out: Selectivity Index

With C=C1C(=O)O[C@@H]([C@@H](C)[C@]2(O)C[C@H](OC(C)=O)[C@]3(O)[C@@H]4C[C@H]5O[C@]56CC=CC(=O)[C@]6(C)[C@H]4CC[C@@]32C)C[C@]1(C)O as the compound, how does the selectivity ratio [1] read?
Its selectivity ratio is over 5.3.

Which selectivity ratio [1] does the source give for C[C@H](Cn1cnc2c(N)ncnc21)OCP(=O)(O)O [TENOFOVIR ANHYDROUS] here?
The selectivity ratio was 333.

For C=C1C(=O)O[C@@H]([C@@H](C)[C@]2(O)C[C@H](OC(C)=O)[C@]3(O)[C@@H]4C[C@H]5O[C@]56CC=CC(=O)[C@]6(C)[C@H]4CC[C@@]32C)C[C@@]1(C)O, which selectivity ratio [1] is on record?
The selectivity ratio was over 8.

What does the source list for enfuvirtide?
pIC50 [2]: < 6.00; selectivity ratio [3]: 66.7; pIC50 [4]: 8.00

Which selectivity ratio [1] does the source give for CC(=O)O[C@H]1C=C([C@H](C)[C@H]2CC(C)=C(C)C(=O)O2)[C@@]2(C)CC[C@H]3[C@@H](C[C@H]4O[C@]45CC=CC(=O)[C@]35C)[C@@]12O here?
The selectivity ratio was 10.6.

And the selectivity ratio [3]?
The selectivity ratio was 2.66.

With CC(=O)O[C@H]1C=C([C@H](C)[C@H]2CC(C)=C(C)C(=O)O2)[C@@]2(C)CC[C@H]3[C@@H](C[C@@H](O)[C@]45C=C[C@H](OO4)C(=O)[C@]35C)[C@@]12O as the compound, how does the pIC50 [2] read?
Its pIC50 is 5.49.

And the selectivity ratio [3]?
Its selectivity ratio is 1.64.

And the selectivity ratio [5]?
The selectivity ratio was 1.02.

What about the pIC50 [4] of the same compound?
Its pIC50 is 5.71.
